Published values from different studies.
Lines come from different studies, so protocols differ.
Target: Serine/threonine-protein kinase Sgk2 (SGK2, Homo sapiens, UniProt Q9HBY8)
Residues used in one study (Q9HBY8 1-367): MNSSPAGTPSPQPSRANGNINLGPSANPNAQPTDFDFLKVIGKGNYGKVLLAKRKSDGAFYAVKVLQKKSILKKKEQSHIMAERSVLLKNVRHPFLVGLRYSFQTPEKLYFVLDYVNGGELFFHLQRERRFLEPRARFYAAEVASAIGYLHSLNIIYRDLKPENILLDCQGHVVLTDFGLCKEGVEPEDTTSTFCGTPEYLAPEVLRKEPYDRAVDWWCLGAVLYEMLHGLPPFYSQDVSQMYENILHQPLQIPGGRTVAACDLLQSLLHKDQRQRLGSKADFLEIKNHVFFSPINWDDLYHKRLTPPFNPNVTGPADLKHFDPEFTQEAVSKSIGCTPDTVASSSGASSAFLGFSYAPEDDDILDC

The inhibition of CN1CC(Oc2cnc(C#N)cc2-c2ccn3nc(NC(=O)C4CC4)cc3c2)C1 is reported as -2% (enzyme activity; inhibitor; 1 µM).
For CCCOc1ccc(OC)c(F)c1C(=O)c1ccc(C(=O)N[C@@H]2CNC[C@H]2NC(=O)c2ccc3[nH]ncc3c2)cc1, the remaining activity was 72% (enzyme activity; inhibitor; 50 nM).
For Cn1cnc(Br)c1C1=CN(c2ncnc3[nH]cnc23)CCS1, the inhibition was 20.8% (enzyme activity; inhibitor; radiometric; 50 nM).
With CCC(=N\O)/C(C)=C/c1ccc(F)cc1 the remaining binding was 78% (cell-free assay; competition with immobilised ligand; 1 µM).
The remaining activity of Cc1sc(C(=O)NC2COC2)cc1-n1cc(NC(=O)Nc2c(F)cccc2Cl)cn1 is reported as 97.2% (enzyme activity; inhibitor; 10 µM).
For COc1cc2ncnc(Nc3ccc(Oc4ccccc4)cc3C)c2cc1OC, the inhibition was -4% (enzyme activity; inhibitor; 1 µM).
For O=C1CCc2cc(Nc3cc(OC4CCOCC4)c([N+](=O)[O-])cc3Cl)ccc2N1, the remaining binding was 80% (cell-free assay; competition with immobilised ligand; 1 µM).
CNC(=O)c1cc(Oc2ccc(NC(=O)Nc3ccc(Cl)c(C(F)(F)F)c3)cc2)ccn1 gave an inhibition of -2% (enzyme activity; inhibitor; 10 µM).
The remaining activity of Cc1ccc(C(=O)Nc2ccc(CN3CCN(C)CC3)c(C(F)(F)F)c2)cc1C#Cc1cnc2cccnn12 is reported as 76% (enzyme activity; inhibitor; 23.5 nM).
The remaining binding of CC(=O)c1c(NS(C)(=O)=O)c2cc(-c3ccc(Cl)cc3)c(-c3ccc(Cl)cc3Cl)nc2n(C)c1=O is reported as 92% (cell-free assay; competition with immobilised ligand; 1 µM).
With CNc1cccc2cc(C(=O)Nc3ccc(C(=O)O)cc3)c(=O)[nH]c12 the inhibition was -1.2% (enzyme activity; inhibitor; 10 µM).
With Cc1cnc(NC2CCOCC2)nc1-n1cnc(C(=O)NC(CN)c2cc(F)cc(Cl)c2)c1 (centres unmarked) the remaining activity was 25% (enzyme activity; inhibitor; radiometric; 1 µM).
With O=C(NS(=O)(=O)c1ccc(NCC2CCOCC2)c([N+](=O)[O-])c1)c1ccc(N2CCN(Cc3ccc(C(F)(F)F)cc3-c3ccc(Cl)cc3)CC2)cc1Oc1cnc2[nH]ccc2c1 the remaining binding was 100% (cell-free assay; competition with immobilised ligand; 1 µM).
With CC(C)(C)c1nc(-c2cccc(NS(=O)(=O)c3c(F)cccc3F)c2F)c(-c2ccnc(N)n2)s1 the remaining activity was 101% (enzyme activity; inhibitor; radiometric; 1 µM).
For O=C(Nc1cnn(-c2csc(C(=O)NC3COC3)c2)c1)Nc1c(F)cccc1Cl, the remaining activity was 88.6% (enzyme activity; inhibitor; 5 µM).
With Cc1ccc(Nc2nccc(N(C)c3ccc4c(C)n(C)nc4c3)n2)cc1S(N)(=O)=O the inhibition was 5% (enzyme activity; inhibitor; 0.3 µM).
For CSc1cccnc1N1CCN(Cc2nc3ccccc3[nH]2)CC1, the remaining binding was 81% (cell-free assay; competition with immobilised ligand; 1 µM).
For N#CCCc1ccc2c(c1)-c1[nH]c3ccc([N+](=O)[O-])cc3c1CC(=O)N2, the remaining signal was 114% (cell-free assay; 0.5 µM).
CCCS(=O)(=O)Nc1ccc(F)c(C(=O)c2c[nH]c3ncc(-c4ccc(Cl)cc4)cc23)c1F gave an inhibition of < 10% (enzyme activity; inhibitor; 1 µM).
The remaining binding of CNC(=O)Nc1ccc2c(c1)CC[C@@]21OC(=O)N(CC(=O)N(Cc2ccc(F)cc2)[C@@H](C)C(F)(F)F)C1=O is reported as 100% (cell-free assay; competition with immobilised ligand; 1 µM).
CCN(CC)CCNC(=O)c1c(C)[nH]c(/C=C2\C(=O)Nc3ccc(F)cc32)c1C has an inhibition of 4% (enzyme activity; inhibitor; 0.3 µM).
The remaining binding of Nc1c(C(=O)NCc2ccc(C(=O)NCCCC3CCCCC3)cc2)cnn1-c1ccccc1 is reported as 72% (cell-free assay; competition with immobilised ligand; 0.1 µM).
The remaining signal of O=C1NC(=O)c2cc(Nc3ccc(F)cc3)c(Nc3ccc(F)cc3)cc21 is reported as 99.7% (cell-free assay; 0.5 µM).
